Numbering of substitutions follows the chain as printed.
Columns and labels:
PhlH [1] = target: T1, PhlH (Pseudomonas fluorescens, UniProt Q4JIX5, H76A); test: isothermal titration calorimetry; assay type: binding
T1 sequence (Q4JIX5 1-225 H76A): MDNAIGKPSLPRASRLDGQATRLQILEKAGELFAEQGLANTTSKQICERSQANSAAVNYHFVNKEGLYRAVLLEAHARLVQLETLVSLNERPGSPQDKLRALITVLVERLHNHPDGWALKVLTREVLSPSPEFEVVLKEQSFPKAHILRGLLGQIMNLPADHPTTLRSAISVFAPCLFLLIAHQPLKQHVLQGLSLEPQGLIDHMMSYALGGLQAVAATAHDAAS
Procedure, shortened: (§1)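 N-terminally His6-tagged full-length PhlH from P. fluorescens 2P24, with point mutants made by site-directed mutagenesis. Expressed in E. coli Rosetta (DE3) (0.2 mM IPTG, 16 °C, 20 h), then Ni-NTA and gel filtration. ITC at 25 °C in degassed 20 mM Tris-HCl pH 8.0, 100 mM NaCl, 0.5% DMSO. Cell held 0.05–0.1 mM protein; syringe held 0.5–1 mM test compound. First 0.4 µl injection discarded, then 19 × 2.0 µl injections at 2-min spacing. Dilution heats subtracted; one-site fit gave Kd.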

PhlH [2] = target: T2, PhlH (Pseudomonas fluorescens, UniProt Q4JIX5, L85A); test: isothermal titration calorimetry; assay type: binding
T2 sequence (Q4JIX5 1-225 L85A): T1 sequence (Q4JIX5 1-225 H76A)
Procedure, shortened: as §1

PhlH [3] = target: T3, PhlH (Pseudomonas fluorescens, UniProt Q4JIX5, R124A); test: isothermal titration calorimetry; assay type: binding
T3 sequence (Q4JIX5 1-225 R124A): T1 sequence (Q4JIX5 1-225 H76A)
Procedure, shortened: as §1

PhlH [4] = target: T4, PhlH (Pseudomonas fluorescens, UniProt Q4JIX5, V190A); test: isothermal titration calorimetry; assay type: binding
T4 sequence (Q4JIX5 1-225 V190A): T1 sequence (Q4JIX5 1-225 H76A)
Procedure, shortened: as §1

PhlH [5] = target: T5, PhlH (Pseudomonas fluorescens, UniProt Q4JIX5, L186A); test: isothermal titration calorimetry; assay type: binding
T5 sequence (Q4JIX5 1-225 L186A): T1 sequence (Q4JIX5 1-225 H76A)
Procedure, shortened: as §1

PhlH [6] = target: T6, PhlH (Pseudomonas fluorescens, UniProt Q4JIX5, F173A); test: isothermal titration calorimetry; assay type: binding
T6 sequence (Q4JIX5 1-225 F173A): T1 sequence (Q4JIX5 1-225 H76A)
Procedure, shortened: as §1

PhlH R124A = target: T7, PhlH R124A (Pseudomonas fluorescens 2P24, UniProt Q4JIX5 1-225, R124A); test: EMSA
T7 sequence: T1 sequence (Q4JIX5 1-225 H76A) with R124A

How did the Kd (PhlH [1]) turn out when `CC(=O)c1c(O)cc(O)c(C(C)=O)c1O` [2,4-DAPG] was run?
The Kd was 10.9 µM.

What about the Kd (PhlH [2]) of the same molecule?
Its Kd is 39 µM.

And the Kd (PhlH [3])?
Its Kd is 13.2 µM.

What about the Kd (PhlH [4]) of the same molecule?
Its Kd is 24.3 µM.

What about the Kd (PhlH [5]) of the same molecule?
The Kd was 15.4 µM.

What about the Kd (PhlH [6]) of the same molecule?
The Kd was 20.2 µM.

B1: F1 (phlG operator / upstream region) (dsDNA)
DNA 1: TAGTTCTAATTCAAATTTGACTTTTTATTT
DNA 2: AAATAAAAAGTCAAATTTGAATTAGAACTA
Does B1 bind (PhlH R124A)?
Result: no binding

Source: paper PMC9163588 (The Journal of Biological Chemistry, 2022)
